Results on 19 molecules are retold here after ChEMBL document CHEMBL1122658, “Amnesia-reversal activity of a series of N-[(disubstituted-amino)alkyl] -2-oxo-1-pyrrolidineacetamides, including pramiracetam” (1984).

One experiment deals with Mus musculus. Nature of the experiment: Ability to reverse electroconvulsive shock induced amnesia in mice, after administering intraperitoneally at a dose of 1.25 mg/kg. It is filed as functional. Particulars: route intraperitoneal. In a few lines: (§1)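 Male CF-1 mice (20-25 g), five groups of 20, trained in one trial on step-through inhibitory avoidance (darkened chamber). ECS given 2 h after training. Test drug or vehicle placebo injected ip 2 h after ECS, 1 h before retention test. Entry into box within 60 s scored as amnesia. % reversal = (drug − base-line ECS+placebo)/(ceiling no-ECS+placebo − base-line) ×100.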
With `CN1CCC[C@H]1c1cccnc1` [NICOTINE], the Amnesia reversal is listed as 0%.
For `COC(=O)[C@H]1[C@@H](OC(=O)c2ccccc2)C[C@@H]2CC[C@H]1N2C` [COCAINE], the Amnesia reversal is given as 10%.
Same read-out and setting: under `CN(C)CCCN1c2ccccc2Sc2ccc(Cl)cc21` [CHLORPROMAZINE] stands 10%; under `C[C@H](N)Cc1ccccc1` [DEXTROAMPHETAMINE], 40%; under `C[C@@H]1CCC[C@H](C)N1CCNC(=O)CN1CCCC1=O`, 20%.
On the same count and under the same terms, the same measure for `CC(C)N(CCCNC(=O)CN1CCCC1=O)C(C)C`: 9%; for `CCC1CCCC(CC)N1CCCNC(=O)CN1CCCC1=O` (configuration not stated): 0%; for `CC(C)N(CCNC(=O)CN1CCCC1=O)C(C)C` [PRAMIRACETAM]: 30%.
The same measure, in the same setting: the same measure for `O=C(CN1CCCC1=O)NCCN1CCCCC1`: 64%; for `CCN(CC)CCNC(=O)CN1CC(c2ccccc2)CC1=O` (configuration not stated): 0%.
Take `CC1CCCC(C)N1CCCNC(=O)CN1CCCC1=O` (configuration not stated): the Amnesia reversal was found to be 25%.
Take `CC(C)N(CCCNC(=O)CN1CC(c2ccccc2)CC1=O)C(C)C` (configuration not stated): the Amnesia reversal came to 0%.
On the same count and under the same terms, the same measure for `C[C@H]1CCC[C@H](C)N1CCNC(=O)CN1CCCC1=O`: 45%.

The test system of the next experiment is Mus musculus. Nature of the experiment: Ability to reverse electroconvulsive shock (ECS) induced amnesia in mice, after administering intraperitoneally, at a dose of 80.0 mg/kg. It is filed as functional. The conditions noted are these: route intraperitoneal. The procedure, abridged:
as §1
For `CN(C)CCCNC(=O)CN1CCCC1=O`, the Amnesia reversal is 46%.
The same measure, in the same setting: the same measure for `C[C@@H]1CCC[C@H](C)N1CCNC(=O)CN1CCCC1=O`: 10%.
Take `CC1CCCC(C)N1CCNC(=O)CCN1CCCC1=O` (configuration not stated): the Amnesia reversal amounted to 17%.
With `CC(C)N(CCCNC(=O)CN1CCCC1=O)C(C)C`, the Amnesia reversal was determined as 30%.
Still for that read-out and setting: the same measure for `CCC1CCCC(CC)N1CCCNC(=O)CN1CCCC1=O` (configuration not stated): 17%; for `CC1CCCC(C)N1CCCNC(=O)CN1C(=O)CCC1(C)C` (configuration not stated): 50%.
Still for that read-out and setting: under `CC(C)N(CCNC(=O)CN1CCCC1=O)C(C)C` [PRAMIRACETAM] stands 18%; under `CC1CCCC(C)N1CCNC(=O)CN1CCCCC1=O` (configuration not stated), 60%.
The same measure, in the same setting: the same measure for `O=C(CN1CCCC1=O)NCCN1CCCCC1`: 0%; for `CCN(CC)CCNC(=O)CN1CC(c2ccccc2)CC1=O` (configuration not stated): 8%; for `CC1CCCC(C)N1CCCNC(=O)CN1CCCC1=O` (configuration not stated): 100%.
Take `NC(=O)CN1CCC(c2ccccc2)C1=O` (configuration not stated): the Amnesia reversal is recorded as 33%.
Still for that read-out and setting: under `CC(C)N(CCCNC(=O)CN1CC(c2ccccc2)CC1=O)C(C)C` (configuration not stated) stands 27%; under `C[C@H]1CCC[C@H](C)N1CCNC(=O)CN1CCCC1=O`, 17%.

For a further experiment, the system named is Mus musculus. Nature of the experiment: Ability to reverse electroconvulsive shock (ECS) induced amnesia in mice, after administering intraperitoneally, at a dose of 160 mg/kg. It is filed as functional. The conditions noted are these: route intraperitoneal. In a few lines:
as §1
Turning to `CC1CCCC(C)N1CCCNC(=O)CN1C(=O)CCC1(C)C` (configuration not stated), the Amnesia reversal was found to be 33%.
Same read-out and setting: the same measure for `CC1CCCC(C)N1CCCNC(=O)CN1CCCC1=O` (configuration not stated): 60%.

In another experiment the test system is Mus musculus. Nature of the experiment: Ability to reverse electroconvulsive shock induced amnesia in mice, after administering intraperitoneally at a dose of 20 mg/kg. It is filed as functional. The conditions noted are these: route intraperitoneal. In a few lines:
as §1
With `CC1CCCC(C)N1CCCNC(=O)CN1C(=O)CCC1(C)C` (configuration not stated), the Amnesia reversal was 58%.

A further experiment deals with Mus musculus. Nature of the experiment: Ability to reverse electroconvulsive shock induced amnesia in mice, after administering intraperitoneally at a dose of 20.0 mg/kg. It is filed as functional. The conditions noted are these: route intraperitoneal. The procedure, abridged: as §1
As for `CN(C)CCCNC(=O)CN1CCCC1=O`, the Amnesia reversal is reported as 46%.
On the same count and under the same terms, the same measure for `C[C@@H]1CCC[C@H](C)N1CCNC(=O)CN1CCCC1=O`: 70%.
Still for that read-out and setting: under `CC1CCCC(C)N1CCNC(=O)CCN1CCCC1=O` (configuration not stated) stands 42%.
Still for that read-out and setting: under `CC(C)N(CCCNC(=O)CN1CCCC1=O)C(C)C` stands 20%; under `CCC1CCCC(CC)N1CCCNC(=O)CN1CCCC1=O` (configuration not stated), 42%.
Consider `CC(C)N(CCNC(=O)CN1CCCC1=O)C(C)C` [PRAMIRACETAM], for which the Amnesia reversal worked out at 82%.
Still for that read-out and setting: the same measure for `CC1CCCC(C)N1CCNC(=O)CN1CCCCC1=O` (configuration not stated): 10%.
On the same count and under the same terms, the same measure for `O=C(CN1CCCC1=O)NCCN1CCCCC1`: 0%; for `CCN(CC)CCNC(=O)CN1CC(c2ccccc2)CC1=O` (configuration not stated): 0%.
Same read-out and setting: the same measure for `CC1CCCC(C)N1CCCNC(=O)CN1CCCC1=O` (configuration not stated): 55%.
For `NC(=O)CN1CCC(c2ccccc2)C1=O` (configuration not stated), the Amnesia reversal is listed as 17%.
Same read-out and setting: under `CC(C)N(CCCNC(=O)CN1CC(c2ccccc2)CC1=O)C(C)C` (configuration not stated) stands 55%; under `C[C@H]1CCC[C@H](C)N1CCNC(=O)CN1CCCC1=O`, 25%.

The test system of a further experiment is Mus musculus. Nature of the experiment: Ability to reverse electroconvulsive shock (ECS) induced amnesia in mice, after administering intraperitoneally, at a dose of 5 mg/kg. It is filed as functional. Particulars: route intraperitoneal. In a few lines:
as §1
`CN(C)CCNC(=O)CN1CCCC1=O.Cl`: the Amnesia reversal came out at 50%.
Same read-out and setting: under `CCC1CCCC(CC)N1CCCNC(=O)CN1CCCC1=O` (configuration not stated) stands 42%; under `CC1CCCC(C)N1CCCNC(=O)CN1C(=O)CCC1(C)C` (configuration not stated), 25%.
Still for that read-out and setting: the same measure for `C[C@H]1CCC[C@H](C)N1CCNC(=O)CN1CCCC1=O`: 48%.

The next experiment has as its system Mus musculus. Nature of the experiment: Ability to reverse electroconvulsive shock (ECS) induced amnesia in mice, after administering intraperitoneally, at a dose of 0.63 mg/kg. The conditions noted are these: route intraperitoneal. It is filed as functional. In a few lines:
as §1
For the molecule `CN1CCC[C@H]1c1cccnc1` [NICOTINE], the Amnesia reversal is on record as 5%.
Same read-out and setting: the same measure for `COC(=O)[C@H]1[C@@H](OC(=O)c2ccccc2)C[C@@H]2CC[C@H]1N2C` [COCAINE]: 10%; for `CN(C)CCCN1c2ccccc2Sc2ccc(Cl)cc21` [CHLORPROMAZINE]: 20%; for `C[C@H](N)Cc1ccccc1` [DEXTROAMPHETAMINE]: 15%.
The same measure, in the same setting: under `C[C@@H]1CCC[C@H](C)N1CCNC(=O)CN1CCCC1=O` stands 10%; under `CC(C)N(CCCNC(=O)CN1CCCC1=O)C(C)C`, 0%; under `CC(C)N(CCNC(=O)CN1CCCC1=O)C(C)C` [PRAMIRACETAM], 0%.
Same read-out and setting: the same measure for `O=C(CN1CCCC1=O)NCCN1CCCCC1`: 18%; for `CCN(CC)CCNC(=O)CN1CC(c2ccccc2)CC1=O` (configuration not stated): 0%.
As to `CC(C)N(CCCNC(=O)CN1CC(c2ccccc2)CC1=O)C(C)C` (configuration not stated), the Amnesia reversal amounted to 9%.

For a further experiment, the system named is Mus musculus. Nature of the experiment: Ability to reverse electroconvulsive shock induced amnesia in mice, after administering intraperitoneally at a dose of 2.5 mg/kg. It is filed as functional. The conditions noted are these: route intraperitoneal. In a few lines: as §1
Take `CN1CCC[C@H]1c1cccnc1` [NICOTINE]: the Amnesia reversal is 5%.
Still for that read-out and setting: the same measure for `COC(=O)[C@H]1[C@@H](OC(=O)c2ccccc2)C[C@@H]2CC[C@H]1N2C` [COCAINE]: 15%; for `CN(C)CCCN1c2ccccc2Sc2ccc(Cl)cc21` [CHLORPROMAZINE]: 0%.
Same read-out and setting: under `C[C@@H]1CCC[C@H](C)N1CCNC(=O)CN1CCCC1=O` stands 50%.
The same measure, in the same setting: under `CC(C)N(CCCNC(=O)CN1CCCC1=O)C(C)C` stands 0%; under `CCC1CCCC(CC)N1CCCNC(=O)CN1CCCC1=O` (configuration not stated), 0%.
As for `CC(C)N(CCNC(=O)CN1CCCC1=O)C(C)C` [PRAMIRACETAM], the Amnesia reversal is 60%.
Take `O=C(CN1CCCC1=O)NCCN1CCCCC1`: the Amnesia reversal was determined as 45%.
Still for that read-out and setting: under `CCN(CC)CCNC(=O)CN1CC(c2ccccc2)CC1=O` (configuration not stated) stands 27%.
On the same count and under the same terms, the same measure for `CC1CCCC(C)N1CCCNC(=O)CN1CCCC1=O` (configuration not stated): 33%; for `CC(C)N(CCCNC(=O)CN1CC(c2ccccc2)CC1=O)C(C)C` (configuration not stated): 45%.
On the same count and under the same terms, the same measure for `C[C@H]1CCC[C@H](C)N1CCNC(=O)CN1CCCC1=O`: 82%.

The subject of the next experiment is Mus musculus. Nature of the experiment: Ability to reverse electroconvulsive shock (ECS) induced amnesia in mice, after administering intraperitoneally, at a dose of 0.31 mg/kg. It is filed as functional. The conditions noted are these: route intraperitoneal. The procedure, abridged: as §1
Turning to `CN1CCC[C@H]1c1cccnc1` [NICOTINE], the Amnesia reversal is 20%.
The same measure, in the same setting: the same measure for `COC(=O)[C@H]1[C@@H](OC(=O)c2ccccc2)C[C@@H]2CC[C@H]1N2C` [COCAINE]: 15%; for `CN(C)CCCN1c2ccccc2Sc2ccc(Cl)cc21` [CHLORPROMAZINE]: 15%.
On the same count and under the same terms, the same measure for `C[C@H](N)Cc1ccccc1` [DEXTROAMPHETAMINE]: 10%.

A further experiment concerns Mus musculus. Nature of the experiment: Ability to reverse electroconvulsive shock induced amnesia in mice, after administering intraperitoneally at a dose of 5 mg/kg. The conditions noted are these: route intraperitoneal. It is filed as functional. In a few lines:
as §1
With `CN(C)CCCNC(=O)CN1CCCC1=O`, the Amnesia reversal worked out at 31%.
Same read-out and setting: the same measure for `CN1CCC[C@H]1c1cccnc1` [NICOTINE]: 0%; for `COC(=O)[C@H]1[C@@H](OC(=O)c2ccccc2)C[C@@H]2CC[C@H]1N2C` [COCAINE]: 10%; for `CN(C)CCCN1c2ccccc2Sc2ccc(Cl)cc21` [CHLORPROMAZINE]: 0%.
On the same count and under the same terms, under `C[C@@H]1CCC[C@H](C)N1CCNC(=O)CN1CCCC1=O` stands 70%.
Still for that read-out and setting: the same measure for `CC1CCCC(C)N1CCNC(=O)CCN1CCCC1=O` (configuration not stated): 33%; for `CC(C)N(CCCNC(=O)CN1CCCC1=O)C(C)C`: 30%.
Consider `CC(C)N(CCNC(=O)CN1CCCC1=O)C(C)C` [PRAMIRACETAM], for which the Amnesia reversal is given as 96%.
Same read-out and setting: under `CC1CCCC(C)N1CCNC(=O)CN1CCCCC1=O` (configuration not stated) stands 20%.
The same measure, in the same setting: the same measure for `O=C(CN1CCCC1=O)NCCN1CCCCC1`: 45%.
The same measure, in the same setting: under `CCN(CC)CCNC(=O)CN1CC(c2ccccc2)CC1=O` (configuration not stated) stands 42%; under `CC1CCCC(C)N1CCCNC(=O)CN1CCCC1=O` (configuration not stated), 50%; under `NC(=O)CN1CCC(c2ccccc2)C1=O` (configuration not stated), 8%.
Turning to `CC(C)N(CCCNC(=O)CN1CC(c2ccccc2)CC1=O)C(C)C` (configuration not stated), the Amnesia reversal worked out at 82%.
